Published values collected from several papers.
Lines come from different studies, so protocols differ.
Sample: plasma

| Compound | test system | conditions | AUC(0-t) |
| --- | --- | --- | --- |
| C[C@@H](Oc1ccc(S(C)(=O)=O)cc1C(=O)N1C[C@@H]2C[C@]2(c2cc(C(F)(F)F)on2)C1)C(F)(F)F | human | oral, 25 mg, fasted | 10.8 µM·h |
| Nc1cc(C(F)(F)F)c(-c2cc(N3CCOCC3)nc(N3CCOCC3)n2)cn1 | human | oral, 100 mg/day, patients | 8800 ng·h/mL |
| Oc1cc(O)c2c(c1)O[C@@H](c1ccc(O)c(O)c1)[C@@H](O)C2 | human | oral, 100 mg, single dose | 14.2 ng·h/mL |
| CCO[C@H]1CCN(Cc2c(OC)cc(C)c3[nH]ccc23)[C@H](c2ccc(C(=O)O)cc2)C1 | human | oral, 100 mg, multiple doses, twice daily, patients | 11900 ng·h/mL |
| C#Cc1cccc(Nc2ncnc3cc(OCCOC)c(OCCOC)cc23)c1 | human | oral, 50 mg, multiple doses, once daily, patients | 24.9 µM·h |
| CCCCC1=NC2(CCCC2)C(=O)N1Cc1ccc(-c2ccccc2S(=O)(=O)Nc2noc(C)c2C)c(COCC)c1 | human | oral, 200 mg, single dose, fed, healthy volunteers, tablet | 50500 ng·h/mL |
| COc1cc2c(Nc3ccc(Br)cc3F)ncnc2cc1OCC1CCN(C)CC1 | human | oral, 85 mg/m², multiple doses, patients | 15500 ng·h/mL |
| CCOc1ccc(Cc2cc([C@@H]3S[C@H](CO)[C@@H](O)[C@H](O)[C@H]3O)c(OC)cc2C)cc1 | male human | oral, 5 mg, single dose, fasted, healthy volunteers | 1650 ng·h/mL |
| CC(C)(O)c1ccccc1-c1ccc2[nH]c(/C=C/c3ccc(C(F)(F)F)cc3)nc2c1 | male human | oral, 5 mg, single dose, fasted | 350 ng·h/mL |
| FC(F)(F)c1ccc(CNc2ccc(Cc3c[nH]c4ncc(Cl)cc34)cn2)cn1 | human | oral, 800 mg, multiple doses, patients | 22300 ng·h/mL |
| CO[C@H]1CC[C@H](N2C(=O)CNc3ncc(-c4ccc(C(C)(C)O)nc4)nc32)CC1 | human | oral, 30 mg, multiple doses, patients | 1440 ng·h/mL |
| C[C@@H](Oc1ccc(S(C)(=O)=O)cc1C(=O)N1C[C@@H]2C[C@]2(c2cc(C(F)(F)F)on2)C1)C(F)(F)F | human | oral, 25 mg | 12 µM·h |
| C[C@@H](Nc1cc(F)cc(F)c1)c1cc(C(=O)N(C)C)cc2c(=O)cc(N3CCOCC3)oc12 | human | oral, 360 mg, single dose, patients | 8350 ng·h/mL |
| CCNCCCNC/C=C\CNCCCNCC | human | intravenous, 100 mg, patients, infusion | 304 ng·h/mL |
| O=C(/C=C/c1cccc(S(=O)(=O)Nc2ccccc2)c1)NO | human | intravenous, 1900 mg/m², patients | 72100 ng·h/mL |
| NS(=O)(=O)c1ccc(NC(=O)Nc2ccc(F)cc2)cc1 | human | oral, 1000 mg, multiple doses, once daily | 70700 ng·h/mL |
| O=C(O)C[C@H](O)C[C@H](O)/C=C/c1c(C2CC2)nc2ccccc2c1-c1ccc(F)cc1 | human | oral, 2 mg, single dose, fed, healthy volunteers, tablet | 292 ng·h/mL |
| COc1ccc([C@@H]2CN(C(=O)[C@@H](O)CO)C[C@@]2(C)[C@@H](C)O)cc1OC1CN(c2ccc(C)cn2)C1 | human | oral, 0.5 mg, single dose, healthy volunteers | 188 ng·h/mL |
| COc1cc(N2CCC(N3CCN(C)CC3)CC2)ccc1Nc1ncnc(Nc2ccccc2S(=O)(=O)C(C)C)n1 | human | oral, 50 mg, multiple doses, patients | 4640 ng·h/mL |
| COc1ccc(-n2nc(C(N)=O)c3c2C(=O)N(c2ccc(N4CCCCC4=O)cc2)CC3)cc1 | human | oral, 10 mg, single dose, healthy volunteers | 2480 ng·h/mL |
| Cc1nc(NC(=O)N2CCC[C@H]2C(N)=O)sc1-c1ccnc(C(C)(C)C(F)(F)F)c1 | human | oral, 90 mg, patients | 7600 ng·h/mL |
| C[C@@]1(c2cc(NC(=O)c3ccc(C#N)cn3)ccc2F)C=CSC(N)=N1 | human | oral, 30 mg, single dose | 2510 ng·h/mL |
| COc1cc2c(cc1OC)CN(CCc1ccc(NC(=O)c3cc(OC)c(OC)cc3NC(=O)c3cnc4ccccc4c3)cc1)CC2 | human | intravenous, 1.5 mg/kg, patients | 10.5 µM·h |
| CO[C@@H]1[C@H](OC(=O)N2CC(CCN3CCOCC3)C2)CC[C@]2(CO2)[C@H]1[C@@]1(C)O[C@@H]1CC=C(C)C | human | subcutaneous, 1.2 mg, single dose, healthy volunteers | 5.45 ng·h/mL |
| OC[C@H]1O[C@@H](c2ccc(Cl)c(Cc3ccc(O[C@H]4CCOC4)cc3)c2)[C@H](O)[C@@H](O)[C@@H]1O | human | oral, 2.5 mg, single dose | 0.402 µM·h |
| CC(C)n1cc(C#N)c2cc(-n3cc(C(=O)O)cn3)ccc21 | human | oral, 400 mg, single dose, fasted, healthy volunteers | 91500 ng·h/mL |
| COCCOc1cnc2ccn([C@H](C)c3nnc4c(F)cc(-c5cnn(C)c5)cn34)c(=O)c2c1 | human | oral, 150 mg, multiple doses, once daily, patients | 31900 ng·h/mL |
